# Measurements reported in ChEMBL document CHEMBL5724801, “EUbOPEN Chemogenomics Library - Multiplex” (2024).
# Where “and” joins values, the source holds several entries; their conditions need not be identical. Identical values can stand only once.
# Test system: Fibroblast
# Test: Multiplex assay against human fibroblast
# Assay type: toxicity, cell-based
# Settings: 12 h, 1 µM, compound concentration 1 uM
# Procedure, shortened: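 Live cells carried four stains from seeding: Hoechst33342, BioTracker Green Microtubule Cytoskeleton Dye, MitoTracker Red and Annexin V Alexa Fluor 680. They were imaged on a CQ1 microscope at 37°C and 5% CO2 after compound addition. Using CellPathfinder machine-learning gating, cells were split into Hoechst high-intensity objects or normal cells, normal cells into healthy, pyknosed or fragmented nuclei, and pyknosed cells into mitotic or apoptotic; tubulin, mitochondrial-mass and membrane-permeability phenotypes are per cents of healthy-nucleus cells.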
Structure (SMILES),Population Apoptotic (%),Population Fragmented Nuclei (%),Population Healthy Nuclei (%),Population Hoechst High Intensity Objects (%),Population Membrane Permeable-Phenotype (%),Population Mitochondria Different-Phenotype (%),Population Mitotic Cells (%),Population Normal (%),Population Pyknosed Nuclei (%),Population Tubulin-Different-Phenotype (%)
COc1ccc(-n2c(C)c([N+](=O)[O-])c3ccc(O)cc32)cc1,18% and 14.29%,8.91% and 3.57%,66.34% and 79.76%,0%,5.97% and 4.48%,7.46%,82% and 85.71%,100%,24.75% and 16.67%,13.43% and 18.66%
COc1cc(C(=O)N(CCCc2ccccc2)Cc2ccc(CC(=O)O)cc2)cc(OC)c1C,63% and 42%,14% and 37%,73% and 45%,2% and 4%,0% and 11%,0% and 5%,36% and 57%,97% and 95%,12% and 16%,15% and 36%
O=C1c2c(Br)c(Br)c(Br)c(Br)c2C(=O)N1c1ncc[nH]1,13.21% and 28%,9.34% and 7.04%,61.54% and 81.22%,0%,4.46% and 1.16%,9.82% and 9.25%,86.79% and 72%,100%,29.12% and 11.74%,16.96% and 14.45%
Cc1onc(-c2ccccc2Cl)c1C(=O)N(C)c1ccc(Cl)cc1,60% and 35%,17% and 22%,68% and 50%,7% and 9%,0% and 6%,7% and 8%,39% and 65%,92% and 90%,13% and 27%,23% and 63%

# Same assay, conditions: 12 h, 1 µM, compound concentration 1 uM
row,Structure (SMILES),Total Cell Count
1,COc1ccc(-n2c(C)c([N+](=O)[O-])c3ccc(O)cc32)cc1,202 and 168
2,COc1cc(C(=O)N(CCCc2ccccc2)Cc2ccc(CC(=O)O)cc2)cc(OC)c1C,160 and 176
3,O=C1c2c(Br)c(Br)c(Br)c(Br)c2C(=O)N1c1ncc[nH]1,182 and 213
4,Cc1onc(-c2ccccc2Cl)c1C(=O)N(C)c1ccc(Cl)cc1,178 and 161

# Same assay, conditions: 12 h, 10 µM, compound concentration 10 uM
Structure (SMILES),Population Apoptotic (%),Population Fragmented Nuclei (%),Population Healthy Nuclei (%),Population Hoechst High Intensity Objects (%),Population Membrane Permeable-Phenotype (%),Population Mitochondria Different-Phenotype (%),Population Mitotic Cells (%),Population Normal (%),Population Pyknosed Nuclei (%),Population Tubulin-Different-Phenotype (%)
COc1ccc(-n2c(C)c([N+](=O)[O-])c3ccc(O)cc32)cc1,17.65% and 23.08%,6.97% and 4.59%,67.66% and 77.52%,0%,5.15% and 4.73%,6.62% and 11.24%,82.35% and 76.92%,100%,25.37% and 17.89%,14.71% and 28.4%
COc1cc(C(=O)N(CCCc2ccccc2)Cc2ccc(CC(=O)O)cc2)cc(OC)c1C,41% and 45%,16% and 25%,70% and 61%,2% and 4%,0% and 7%,5% and 4%,58% and 54%,97% and 95%,12% and 13%,28% and 47%
O=C1c2c(Br)c(Br)c(Br)c(Br)c2C(=O)N1c1ncc[nH]1,10.81% and 15.56%,9.5% and 3.32%,69.83% and 75.36%,0%,6.4% and 1.89%,,89.19% and 84.44%,100%,20.67% and 21.33%,10.4% and 27.67%
Cc1onc(-c2ccccc2Cl)c1C(=O)N(C)c1ccc(Cl)cc1,36% and 37%,16% and 24%,70% and 48%,2% and 3%,2% and 5%,6% and 11%,63% and 62%,97% and 96%,13% and 27%,29% and 64%

# Same assay, conditions: 12 h, 10 µM, compound concentration 10 uM
row,Structure (SMILES),Total Cell Count
1,COc1ccc(-n2c(C)c([N+](=O)[O-])c3ccc(O)cc32)cc1,201 and 218
2,COc1cc(C(=O)N(CCCc2ccccc2)Cc2ccc(CC(=O)O)cc2)cc(OC)c1C,197 and 181
3,O=C1c2c(Br)c(Br)c(Br)c(Br)c2C(=O)N1c1ncc[nH]1,179 and 211
4,Cc1onc(-c2ccccc2Cl)c1C(=O)N(C)c1ccc(Cl)cc1,144 and 151

# Same assay, conditions: 24 h, 1 µM, compound concentration 1 uM
Structure (SMILES),Population Apoptotic (%),Population Fragmented Nuclei (%),Population Healthy Nuclei (%),Population Hoechst High Intensity Objects (%),Population Membrane Permeable-Phenotype (%),Population Mitochondria Different-Phenotype (%),Population Mitotic Cells (%),Population Normal (%),Population Pyknosed Nuclei (%),Population Tubulin-Different-Phenotype (%)
COc1ccc(-n2c(C)c([N+](=O)[O-])c3ccc(O)cc32)cc1,9.52% and 17.86%,11.01% and 2.84%,69.72% and 81.25%,0%,4.61% and 4.2%,3.29% and 5.59%,90.48% and 82.14%,100%,19.27% and 15.91%,10.53% and 19.58%
COc1cc(C(=O)N(CCCc2ccccc2)Cc2ccc(CC(=O)O)cc2)cc(OC)c1C,68% and 52%,,77% and 41%,1% and 4%,0% and 1%,0% and 6%,31% and 48%,98% and 95%,10% and 13%,13% and 28%
O=C1c2c(Br)c(Br)c(Br)c(Br)c2C(=O)N1c1ncc[nH]1,,11.34% and 5.44%,70.62% and 82.01%,0%,5.84% and 4.08%,7.3% and 2.55%,91.43% and 60%,100%,18.04% and 12.55%,16.06% and 11.73%
Cc1onc(-c2ccccc2Cl)c1C(=O)N(C)c1ccc(Cl)cc1,44% and 39%,18% and 22%,65% and 54%,7% and 12%,0% and 8%,1% and 4%,55% and 60%,92% and 87%,16% and 23%,

# Same assay, conditions: 24 h, 1 µM, compound concentration 1 uM
row,Structure (SMILES),Total Cell Count
1,COc1ccc(-n2c(C)c([N+](=O)[O-])c3ccc(O)cc32)cc1,218 and 176
2,COc1cc(C(=O)N(CCCc2ccccc2)Cc2ccc(CC(=O)O)cc2)cc(OC)c1C,156 and 189
3,O=C1c2c(Br)c(Br)c(Br)c(Br)c2C(=O)N1c1ncc[nH]1,194 and 239
4,Cc1onc(-c2ccccc2Cl)c1C(=O)N(C)c1ccc(Cl)cc1,178 and 182

# Same assay, conditions: 24 h, 10 µM, compound concentration 10 uM
Structure (SMILES),Population Apoptotic (%),Population Fragmented Nuclei (%),Population Healthy Nuclei (%),Population Hoechst High Intensity Objects (%),Population Membrane Permeable-Phenotype (%),Population Mitochondria Different-Phenotype (%),Population Mitotic Cells (%),Population Normal (%),Population Pyknosed Nuclei (%),Population Tubulin-Different-Phenotype (%)
COc1ccc(-n2c(C)c([N+](=O)[O-])c3ccc(O)cc32)cc1,15.38% and 16.67%,4.88% and 5%,76.1% and 84.09%,0%,3.85% and 2.7%,8.33% and 6.49%,84.62% and 83.33%,100%,19.02% and 10.91%,15.38% and 20.54%
COc1cc(C(=O)N(CCCc2ccccc2)Cc2ccc(CC(=O)O)cc2)cc(OC)c1C,55% and 40%,12% and 25%,76% and 61%,1% and 4%,1% and 5%,6% and 0%,45% and 59%,98% and 96%,10% and 13%,25% and 41%
O=C1c2c(Br)c(Br)c(Br)c(Br)c2C(=O)N1c1ncc[nH]1,11.11% and 20%,13.13% and 3.29%,73.23% and 84.98%,0%,3.45% and 5.52%,4.14% and 7.18%,88.89% and 80%,100%,13.64% and 11.74%,11.72% and 23.2%
Cc1onc(-c2ccccc2Cl)c1C(=O)N(C)c1ccc(Cl)cc1,20% and 54%,16% and 21%,76% and 55%,2% and 4%,1% and 6%,4% and 6%,80% and 45%,97% and 95%,,32% and 59%

# Same assay, conditions: 24 h, 10 µM, compound concentration 10 uM
row,Structure (SMILES),Total Cell Count
1,COc1ccc(-n2c(C)c([N+](=O)[O-])c3ccc(O)cc32)cc1,205 and 220
2,COc1cc(C(=O)N(CCCc2ccccc2)Cc2ccc(CC(=O)O)cc2)cc(OC)c1C,192 and 175
3,O=C1c2c(Br)c(Br)c(Br)c(Br)c2C(=O)N1c1ncc[nH]1,198 and 213
4,Cc1onc(-c2ccccc2Cl)c1C(=O)N(C)c1ccc(Cl)cc1,134 and 149

# Same assay, conditions: 48 h, 1 µM, compound concentration 1 uM
Structure (SMILES),Population Apoptotic (%),Population Fragmented Nuclei (%),Population Healthy Nuclei (%),Population Hoechst High Intensity Objects (%),Population Membrane Permeable-Phenotype (%),Population Mitochondria Different-Phenotype (%),Population Mitotic Cells (%),Population Normal (%),Population Pyknosed Nuclei (%),Total Cell Count
COc1ccc(-n2c(C)c([N+](=O)[O-])c3ccc(O)cc32)cc1,26.32% and 22.22%,9.8% and 4.74%,82.45% and 85.79%,0%,0% and 1.84%,9.41% and 2.45%,73.68% and 77.78%,100%,7.76% and 9.47%,245 and 190
COc1cc(C(=O)N(CCCc2ccccc2)Cc2ccc(CC(=O)O)cc2)cc(OC)c1C,90% and 52%,21% and 50%,72% and 41%,1% and 2%,0% and 3%,0% and 9%,,98% and 97%,6% and 8%,168 and 211
O=C1c2c(Br)c(Br)c(Br)c(Br)c2C(=O)N1c1ncc[nH]1,,10% and 10.04%,84.21% and 84.56%,0%,0.62% and 1.83%,,63.64% and 92.86%,100%,5.79% and 5.41%,190 and 259
Cc1onc(-c2ccccc2Cl)c1C(=O)N(C)c1ccc(Cl)cc1,76% and 48%,26% and 28%,62% and 54%,9% and 11%,0% and 10%,1% and 6%,23% and 51%,90% and 88%,10% and 17%,185 and 188

# Same assay, conditions: 48 h, 1 µM, compound concentration 1 uM
row,Structure (SMILES),Population Tubulin-Different-Phenotype (%)
1,COc1cc(C(=O)N(CCCc2ccccc2)Cc2ccc(CC(=O)O)cc2)cc(OC)c1C,17% and 40%
2,O=C1c2c(Br)c(Br)c(Br)c(Br)c2C(=O)N1c1ncc[nH]1,6.88% and 17.81%
3,Cc1onc(-c2ccccc2Cl)c1C(=O)N(C)c1ccc(Cl)cc1,22% and 51%

# Same assay, conditions: 48 h, 10 µM, compound concentration 10 uM
Structure (SMILES),Population Apoptotic (%),Population Fragmented Nuclei (%),Population Healthy Nuclei (%),Population Hoechst High Intensity Objects (%),Population Membrane Permeable-Phenotype (%),Population Mitochondria Different-Phenotype (%),Population Mitotic Cells (%),Population Normal (%),Population Pyknosed Nuclei (%),Population Tubulin-Different-Phenotype (%)
COc1ccc(-n2c(C)c([N+](=O)[O-])c3ccc(O)cc32)cc1,28.57% and 38.89%,7.73% and 4.61%,85.51% and 78.8%,0%,3.39% and 7.02%,10.17% and 5.85%,71.43% and 61.11%,100%,6.76% and 16.59%,10.17% and 28.07%
COc1cc(C(=O)N(CCCc2ccccc2)Cc2ccc(CC(=O)O)cc2)cc(OC)c1C,77% and 58%,25% and 38%,65% and 54%,2% and 5%,1% and 5%,5% and 3%,22% and 41%,97% and 94%,9% and 6%,32% and 46%
O=C1c2c(Br)c(Br)c(Br)c(Br)c2C(=O)N1c1ncc[nH]1,,12.8% and 3.12%,85.31% and 89.29%,0%,1.11% and 2%,,,100%,1.9% and 7.59%,
Cc1onc(-c2ccccc2Cl)c1C(=O)N(C)c1ccc(Cl)cc1,44% and 65%,25% and 31%,68% and 55%,4% and 1%,0% and 8%,3% and 6%,55% and 35%,95% and 98%,6% and 12%,34% and 53%

# Same assay, conditions: 48 h, 10 µM, compound concentration 10 uM
row,Structure (SMILES),Total Cell Count
1,COc1ccc(-n2c(C)c([N+](=O)[O-])c3ccc(O)cc32)cc1,207 and 217
2,COc1cc(C(=O)N(CCCc2ccccc2)Cc2ccc(CC(=O)O)cc2)cc(OC)c1C,195 and 187
3,O=C1c2c(Br)c(Br)c(Br)c(Br)c2C(=O)N1c1ncc[nH]1,211 and 224
4,Cc1onc(-c2ccccc2Cl)c1C(=O)N(C)c1ccc(Cl)cc1,141 and 166
